In ChEMBL document CHEMBL5537190, “Development of Potent and Selective Monoacylglycerol Lipase Inhibitors. SARs, Structural Analysis, and Biological Characterization” (J Med Chem, 2024):
Calls of active or inactive are those of the source. The rule behind the calls is not given here.

How the values were obtained:
[1] = target: T1, Monoacylglycerol lipase ABHD6 (Mus musculus) (UniProt Q8R2Y0); assay: Binding affinity to mouse brain ABHD6 at 0.1 to 1 uM incubated for 30 mins in presence of MB064 by ABPP assay; assay type: tissue-based; conditions: dose 0.1-1 µM
T1 sequence (whole entry): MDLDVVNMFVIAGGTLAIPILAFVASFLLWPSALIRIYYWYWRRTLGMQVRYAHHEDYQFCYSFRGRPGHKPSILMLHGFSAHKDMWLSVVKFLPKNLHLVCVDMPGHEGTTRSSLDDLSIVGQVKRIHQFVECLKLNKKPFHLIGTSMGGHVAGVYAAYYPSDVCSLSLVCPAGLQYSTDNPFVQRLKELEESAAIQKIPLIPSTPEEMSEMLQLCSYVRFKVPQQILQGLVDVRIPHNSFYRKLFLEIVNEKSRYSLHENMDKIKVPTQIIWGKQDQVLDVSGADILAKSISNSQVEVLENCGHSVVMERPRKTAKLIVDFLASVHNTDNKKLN
How it was run: (§1)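 Male C57Bl/6J mouse brain (27 weeks) homogenised; membrane and cytosol fractions separated and diluted to 2.0 mg/mL. Samples incubated with compound (0.1 or 1 µM final) or 2.5% DMSO for 30 min at RT. Probes MB064 and FP-Bodipy (100 nM each) added for 10 min. SDS-PAGE with in-gel fluorescence; Coomassie staining as loading control.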

[2] = target: T2, Lysophosphatidylserine lipase ABHD12 (Mus musculus) (UniProt Q99LR1); assay: Binding affinity to mouse brain ABHD12 at 0.1 to 1 uM incubated for 30 mins in presence of g MB064 by ABPP assay; assay type: tissue-based; conditions: dose 0.1-1 µM; how it was run: as §1
T2 sequence (whole entry): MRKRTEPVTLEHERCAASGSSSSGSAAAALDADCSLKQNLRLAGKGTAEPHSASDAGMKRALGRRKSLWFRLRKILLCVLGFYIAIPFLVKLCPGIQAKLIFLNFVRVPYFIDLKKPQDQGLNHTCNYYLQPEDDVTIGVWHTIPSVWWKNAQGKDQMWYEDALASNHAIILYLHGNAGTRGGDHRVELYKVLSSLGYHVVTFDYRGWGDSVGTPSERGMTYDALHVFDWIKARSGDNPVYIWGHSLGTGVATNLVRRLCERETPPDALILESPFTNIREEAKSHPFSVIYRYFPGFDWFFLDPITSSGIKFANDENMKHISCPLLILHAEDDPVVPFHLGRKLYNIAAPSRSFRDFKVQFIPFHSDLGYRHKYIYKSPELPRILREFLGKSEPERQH

[3] = target: Acyl-protein thioesterase 2 (Mus musculus) (UniProt Q9WTL7); assay: Binding affinity to mouse brain LYPLA2 at 0.1 to 1 uM incubated for 30 mins in presence of MB064 by ABPP assay; assay type: tissue-based; conditions: dose 0.1-1 µM; how it was run: as §1
[4] = target: T3, Monoglyceride lipase (Mus musculus) (UniProt O35678); assay: In-vivo inhibition of ip dosed mouse MAGL assessed as increase in 2-Ag level measured after 1 hr by LC-MS/MS analysis; assay type: functional, organism-based; conditions: dose 0.2-20 mg/kg
T3 sequence (whole entry): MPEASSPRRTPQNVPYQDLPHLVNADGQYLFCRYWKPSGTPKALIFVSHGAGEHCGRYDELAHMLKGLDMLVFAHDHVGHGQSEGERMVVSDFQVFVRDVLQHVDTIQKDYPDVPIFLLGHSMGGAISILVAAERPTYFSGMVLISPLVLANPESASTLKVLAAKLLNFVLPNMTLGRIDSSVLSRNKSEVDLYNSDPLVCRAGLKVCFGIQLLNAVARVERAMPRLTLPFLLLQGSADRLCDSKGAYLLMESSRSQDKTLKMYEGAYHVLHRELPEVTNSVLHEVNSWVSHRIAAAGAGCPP
How it was run: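 Adult male mice dosed i.p. at 0.2, 1, 5 or 20 mg/kg (n = 3/group), vehicle DMSO or PEG/Tween (4:1). Killed at 1 h; brains halved and frozen. One half for 2-AG by LC-MS, the other for MAGL assay on homogenate. t-test against vehicle; two-way ANOVA with Bonferroni post-test.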

[5] = target: Kappa-type opioid receptor (Homo sapiens) (UniProt P41145); assay: Agonist activity at human KOP at 10 uM relative to control; assay type: functional; conditions: filed as agonist
[6] = target: T3, Monoglyceride lipase (Mus musculus); assay: In-vivo inhibition of mouse MAGL assessed as effect on OEA level in brain at 5 mg/kg, ip measured after 1 hr by LC-MS/MS analysis; assay type: functional, organism-based
How it was run: (§2)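 Adult male mice received 5 mg/kg i.p. (n = 3/group), DMSO vehicle. Killed at 1 h. Half-brains used for lipid analysis by LC-MS; the other half homogenised for MAGL activity assay. Compared with vehicle by two-tailed t-test.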

[7] = target: T3, Monoglyceride lipase (Mus musculus); assay: In-vivo inhibition of mouse MAGL assessed as decrease in arachidonic acid level in brain at 5 mg/kg, ip measured after 1 hr by LC-MS/MS analysis; assay type: functional, organism-based; how it was run: as §2
[8] = target: T3, Monoglyceride lipase (Mus musculus); assay: In-vivo inhibition of MAGL activity in brain of mouse at 5 mg/kg, ip measured after 1 hrs by LC-MS analysis; assay type: functional, organism-based; how it was run: as §2
Cannabinoid receptor 2 = Cannabinoid receptor 2 (Homo sapiens, UniProt P34972); assay: Agonist activity at human CB2 receptor at 10 uM by TR-FRET assay; assay type: functional
[9] = target: T3, Monoglyceride lipase (Mus musculus); assay: In-vivo inhibition of mouse MAGL assessed as effect on docosahexaenoic level in brain at 5 mg/kg, ip measured after 1 hr by LC-MS/MS analysis; assay type: functional, organism-based; how it was run: as §2
[10] = target: Cannabinoid receptor 1 (Homo sapiens) (UniProt P21554); assay: Agonist activity at CB1 receptor (unknown origin) at 10 uM; assay type: functional
[11] = target: T3, Monoglyceride lipase (Mus musculus); assay: In-vivo inhibition of mouse MAGL assessed as effect on PEA level in brain at 5 mg/kg, ip measured after 1 hr by LC-MS/MS analysis; assay type: functional, organism-based; how it was run: as §2
[12] = target: T3, Monoglyceride lipase (Mus musculus); assay: In-vivo inhibition of mouse MAGL assessed as effect on AEA level in brain at 5 mg/kg, ip measured after 1 hr by LC-MS/MS analysis; assay type: functional, organism-based; how it was run: as §2
[13] = target: T3, Monoglyceride lipase (Mus musculus); assay: In-vivo inhibition of mouse MAGL assessed as effect on stearic level in brain at 5 mg/kg, ip measured after 1 hr by LC-MS/MS analysis; assay type: functional, organism-based; how it was run: as §2
[14] = target: T3, Monoglyceride lipase (Mus musculus); assay: In-vivo inhibition of mouse MAGL assessed as effect on palmitic level in brain at 5 mg/kg, ip measured after 1 hr by LC-MS/MS analysis; assay type: functional, organism-based; how it was run: as §2
[15] = target: T3, Monoglyceride lipase (Mus musculus); assay: In-vivo inhibition of mouse MAGL assessed as fold increase in 2-AG content in brain at 5 mg/kg, ip measured after 1 hr by LC-MS/MS analysis; assay type: functional, organism-based; how it was run: as §2
[16] = target: T3, Monoglyceride lipase (Mus musculus); assay: In-vivo inhibition of mouse MAGL assessed as effect on oleic level in brain at 5 mg/kg, ip measured after 1 hr by LC-MS/MS analysis; assay type: functional, organism-based; how it was run: as §2
[17] = target: T4, Monoglyceride lipase (Rattus norvegicus) (UniProt Q8R431); assay: Inhibition of wild type rat MAGL expressed in human HeLa cells; assay type: cell-based; conditions: time 10.0 min, TDE = time-dependent effect
T4 sequence (whole entry): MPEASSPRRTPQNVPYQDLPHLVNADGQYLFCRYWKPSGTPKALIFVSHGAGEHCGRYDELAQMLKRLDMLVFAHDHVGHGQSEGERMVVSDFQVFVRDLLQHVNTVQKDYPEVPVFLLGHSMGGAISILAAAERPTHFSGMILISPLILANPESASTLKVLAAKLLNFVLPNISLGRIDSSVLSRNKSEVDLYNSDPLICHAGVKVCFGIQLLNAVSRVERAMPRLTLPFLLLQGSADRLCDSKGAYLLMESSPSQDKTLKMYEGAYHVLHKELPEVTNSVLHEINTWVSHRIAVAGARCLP
How it was run: (§3)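 Homogenates of HeLa cells overexpressing wild-type rat MAGL, in 50 mM Tris-HCl pH 8.0 with 0.5 mg/mL fatty-acid-free BSA, 37 °C; 2-OG substrate 10 µM final, oleic acid by LC/MS. Time course: preincubation for varied times, then 30 min with substrate. Dilution: enzyme concentrated 100-fold, preincubated 20 min with 10× IC50-equivalent compound or 1% DMSO, diluted 100-fold into substrate buffer, product followed over 60 min (n = 3).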

[18] = target: T4, Monoglyceride lipase (Rattus norvegicus); assay: Irreversible inhibition of rat MAGL expressed in human HeLa cells incubated for 60 mins; assay type: cell-based; how it was run: as §3

Chain of Acyl-protein thioesterase 2 (Mus musculus) (Q9WTL7 whole entry): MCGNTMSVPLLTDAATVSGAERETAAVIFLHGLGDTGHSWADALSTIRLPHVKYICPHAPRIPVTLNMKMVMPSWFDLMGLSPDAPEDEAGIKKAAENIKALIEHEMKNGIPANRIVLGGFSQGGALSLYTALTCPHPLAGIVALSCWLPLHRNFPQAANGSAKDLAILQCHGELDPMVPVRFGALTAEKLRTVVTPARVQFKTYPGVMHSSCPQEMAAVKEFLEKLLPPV
Chain of Cannabinoid receptor 1 (Homo sapiens) (P21554 whole entry): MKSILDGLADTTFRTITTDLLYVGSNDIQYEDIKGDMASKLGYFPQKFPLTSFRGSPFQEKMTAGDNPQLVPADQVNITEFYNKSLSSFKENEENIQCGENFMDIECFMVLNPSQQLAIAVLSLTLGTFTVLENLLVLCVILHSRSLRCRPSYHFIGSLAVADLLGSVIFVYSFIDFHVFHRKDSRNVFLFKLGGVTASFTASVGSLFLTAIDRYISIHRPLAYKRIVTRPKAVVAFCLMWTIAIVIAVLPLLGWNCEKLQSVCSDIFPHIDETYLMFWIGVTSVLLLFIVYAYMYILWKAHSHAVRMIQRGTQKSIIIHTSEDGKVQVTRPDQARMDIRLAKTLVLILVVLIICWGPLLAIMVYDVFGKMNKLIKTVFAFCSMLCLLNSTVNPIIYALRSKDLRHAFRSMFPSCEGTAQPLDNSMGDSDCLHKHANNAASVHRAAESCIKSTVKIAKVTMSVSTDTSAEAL
Chain of Cannabinoid receptor 2 (P34972 whole entry): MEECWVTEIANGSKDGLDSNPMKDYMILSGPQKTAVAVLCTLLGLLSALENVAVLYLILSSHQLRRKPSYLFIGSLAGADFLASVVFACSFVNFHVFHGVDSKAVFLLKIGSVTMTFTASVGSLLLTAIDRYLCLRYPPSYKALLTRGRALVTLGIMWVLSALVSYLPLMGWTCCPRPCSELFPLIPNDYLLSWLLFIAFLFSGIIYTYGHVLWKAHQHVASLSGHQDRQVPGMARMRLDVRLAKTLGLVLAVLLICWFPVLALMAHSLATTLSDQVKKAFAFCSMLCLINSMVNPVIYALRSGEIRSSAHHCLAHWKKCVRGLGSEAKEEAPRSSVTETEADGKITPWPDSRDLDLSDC
Chain of Kappa-type opioid receptor (Homo sapiens) (P41145 whole entry): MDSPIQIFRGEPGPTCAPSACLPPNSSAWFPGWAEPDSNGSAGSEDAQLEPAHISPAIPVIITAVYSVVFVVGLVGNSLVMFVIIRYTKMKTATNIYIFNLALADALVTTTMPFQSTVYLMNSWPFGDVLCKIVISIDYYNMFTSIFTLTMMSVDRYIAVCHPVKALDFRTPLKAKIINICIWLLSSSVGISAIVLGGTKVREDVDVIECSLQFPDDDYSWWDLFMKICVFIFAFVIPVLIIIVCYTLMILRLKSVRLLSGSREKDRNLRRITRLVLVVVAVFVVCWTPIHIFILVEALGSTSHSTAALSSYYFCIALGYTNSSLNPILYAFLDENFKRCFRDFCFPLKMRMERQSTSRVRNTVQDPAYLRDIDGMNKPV

| SMILES | Activity [1] | Activity [2] | Activity [3] | inhibition [4] | Activity [5] [%] | inhibition [6] | inhibition [7] | inhibition [8] [%] | Activity (Cannabinoid receptor 2) | inhibition [9] | Activity [10] | inhibition [11] | inhibition [12] | inhibition [13] | inhibition [14] | fold change (FC) [15] | inhibition [16] | inhibition [17] | inhibition [18] |
| --- | --- | --- | --- | --- | --- | --- | --- | --- | --- | --- | --- | --- | --- | --- | --- | --- | --- | --- | --- |
| O=C1[C@H](c2ccc(F)cc2)[C@@H](c2ccc3c(c2)OCO3)N1C1CCN(C(=O)n2nnc3ccccc32)CC1 | Active | Active | Active |  |  |  |  |  |  |  |  |  |  |  |  |  |  |  |  |
| O=C(Oc1ccc([N+](=O)[O-])cc1)N1CCC(C(O)(c2ccc3c(c2)OCO3)c2ccc3c(c2)OCO3)CC1 |  |  |  | Dose-Dependent Effect |  |  |  |  |  |  |  |  |  |  |  |  |  |  |  |
| O=C1[C@H](c2ccc(F)cc2)[C@@H](c2ccc3c(c2)OCO3)N1C1CCN(C(=O)n2nnc3ccccc32)CC1 (racemic) | Active | Active | Active | Dose-Dependent Effect | 73 | Dose-Dependent Effect | Active | 50 | inactive | Active | inactive | Dose-Dependent Effect | Dose-Dependent Effect | Active | Active | > 40 | Active | Tde | Active |
